Test results reported in ChEMBL document CHEMBL4385593, “Design, synthesis and biological evaluation of novel benzothiadiazine derivatives as potent PI3Kδ-selective inhibitors for treating B-cell-mediated malignancies” (Eur J Med Chem, 2019).

Experiments:
[1] = molecular target: PI3-kinase p110-delta/p85-alpha (Homo sapiens, UniProt O00329); test: Inhibition of His-tagged recombinant human PI3K p110delta/p85alpha using lipid substrate incubated for 2 hrs by ADP-Glo assay; format: protein-complex assay
[2] = tested on: SU-DHL-6; test: Growth inhibition of human SU-DHL6 cells incubated for 72 hrs by CellTiter-Glo assay; format: functional; conditions: SU-DHL-6, 72 h
Procedure, shortened: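 SU-DHL-6 cells were seeded at 1 × 10^4 per well and exposed to compound or medium alone for 72 h. Viability was measured by CellTiter-Glo luminescence, and GI50 was derived by curve fitting.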

[3] = species: Homo sapiens; test: Selectivity ratio of IC50 for His-tagged recombinant human full length PI3K p110alpha/p85alpha to IC50 for His-tagged recombinant human PI3K p110delta/p85alpha
[4] = molecular target: Phosphatidylinositol 4,5-bisphosphate 3-kinase catalytic subunit beta isoform (Homo sapiens, UniProt P42338); test: Inhibition of His6-tagged recombinant full length human N-terminal PI3Kbeta expressed in baculovirus infected Sf21 cells using lipid substrate incubated for 2 hrs by ADP-Glo assay
[5] = molecular target: PI3-kinase p110-alpha/p85-alpha (Homo sapiens, UniProt P42336); test: Inhibition of His-tagged recombinant human full length PI3K p110alpha/p85alpha expressed in baculovirus expression system using lipid substrate incubated for 60 mins by kinase-Glo reagent based luminescence assay
[6] = molecular target: Phosphatidylinositol 4,5-bisphosphate 3-kinase catalytic subunit gamma isoform (Homo sapiens, UniProt P48736); test: Inhibition of His-tagged recombinant human full length PI3K p110gamma expressed in baculovirus expression system using lipid substrate incubated for 2 hrs by ADP-Glo assay
[7] = species: Homo sapiens; test: Selectivity ratio of IC50 for His6-tagged recombinant full length human N-terminal PI3Kbeta to IC50 for His-tagged recombinant human PI3K p110delta/p85alpha
[8] = species: Homo sapiens; test: Selectivity ratio of IC50 for His-tagged recombinant human full length PI3K p110gamma to IC50 for His-tagged recombinant human PI3K p110delta/p85alpha
[9] = Half life in Sprague-Dawley rat at 2 mg/kg, iv by LC/MS/MS analysis; format: ADME, organism-based; conditions: in vivo
Procedure, shortened: (§1)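 Male SD rats, three per group, dosed iv at 2 mg/kg or orally at 10 mg/kg. iv dose was a 0.4 mg/mL solution in 5% DMSO/10% Solutol/10% EtOH/75% saline. Oral dose was a 1 mg/mL suspension in 2% DMSO/98% MC (0.5%). Terminal orbital blood was taken into EDTA-2K under isoflurane at set time points. Plasma levels were measured by LC/MS/MS.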

[10] = AUC (0 to t) in Sprague-Dawley rat at 2 mg/kg, iv by LC/MS/MS analysis; format: ADME, organism-based; conditions: in vivo; procedure, shortened: as §1
[11] = Volume of distribution at steady state in Sprague-Dawley rat at 2 mg/kg, iv by LC/MS/MS analysis; format: ADME, organism-based; conditions: in vivo, read-out: Vdss; procedure, shortened: as §1
[12] = Cmax in Sprague-Dawley rat at 10 mg/kg, po by LC/MS/MS analysis; format: ADME, organism-based; design: dose 10 mg/kg, route oral; conditions: in vivo; procedure, shortened: as §1
[13] = AUC (0 to t) in Sprague-Dawley rat at 10 mg/kg, po by LC/MS/MS analysis; format: ADME, organism-based; conditions: in vivo; procedure, shortened: as §1
[14] = Oral bioavailability in Sprague-Dawley rat at 10 mg/kg by LC/MS/MS analysis; format: ADME, organism-based; conditions: in vivo; procedure, shortened: as §1
[15] = Half life in Sprague-Dawley rat at 10 mg/kg, po by LC/MS/MS analysis; format: ADME, organism-based; conditions: in vivo; procedure, shortened: as §1
[16] = Clearance in Sprague-Dawley rat at 2 mg/kg, iv by LC/MS/MS analysis; format: ADME, organism-based; conditions: in vivo

Chain of Phosphatidylinositol 4,5-bisphosphate 3-kinase catalytic subunit beta isoform (P42338 whole entry, canonical isoform): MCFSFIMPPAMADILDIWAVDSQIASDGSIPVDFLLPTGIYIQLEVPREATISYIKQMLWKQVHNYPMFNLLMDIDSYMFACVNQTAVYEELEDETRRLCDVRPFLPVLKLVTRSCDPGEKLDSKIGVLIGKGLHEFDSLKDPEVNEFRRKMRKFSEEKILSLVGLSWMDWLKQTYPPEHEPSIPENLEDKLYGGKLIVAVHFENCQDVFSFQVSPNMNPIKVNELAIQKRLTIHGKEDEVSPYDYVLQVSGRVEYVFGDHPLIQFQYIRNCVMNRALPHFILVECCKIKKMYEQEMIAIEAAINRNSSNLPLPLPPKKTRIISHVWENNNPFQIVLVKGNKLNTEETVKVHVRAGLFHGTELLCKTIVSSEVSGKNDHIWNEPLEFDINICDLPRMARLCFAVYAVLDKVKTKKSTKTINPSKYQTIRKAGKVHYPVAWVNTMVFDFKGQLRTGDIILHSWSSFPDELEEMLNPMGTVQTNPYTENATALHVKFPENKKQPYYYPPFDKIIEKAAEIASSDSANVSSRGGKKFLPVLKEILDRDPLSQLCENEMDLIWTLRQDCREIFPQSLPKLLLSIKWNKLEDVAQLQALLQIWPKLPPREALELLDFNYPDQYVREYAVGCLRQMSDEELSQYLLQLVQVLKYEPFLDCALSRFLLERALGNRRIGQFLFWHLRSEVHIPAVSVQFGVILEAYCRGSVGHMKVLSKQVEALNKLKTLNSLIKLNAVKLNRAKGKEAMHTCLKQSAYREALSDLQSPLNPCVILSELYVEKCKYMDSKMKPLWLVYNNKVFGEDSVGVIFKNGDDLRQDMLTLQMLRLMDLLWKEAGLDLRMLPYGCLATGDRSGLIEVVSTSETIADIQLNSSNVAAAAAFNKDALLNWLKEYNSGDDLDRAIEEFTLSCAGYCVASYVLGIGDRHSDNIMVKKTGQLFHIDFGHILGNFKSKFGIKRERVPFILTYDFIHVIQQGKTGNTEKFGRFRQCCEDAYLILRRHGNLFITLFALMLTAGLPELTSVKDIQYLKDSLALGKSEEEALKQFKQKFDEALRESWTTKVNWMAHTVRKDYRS
Chain of PI3-kinase p110-delta/p85-alpha (P27986 whole entry): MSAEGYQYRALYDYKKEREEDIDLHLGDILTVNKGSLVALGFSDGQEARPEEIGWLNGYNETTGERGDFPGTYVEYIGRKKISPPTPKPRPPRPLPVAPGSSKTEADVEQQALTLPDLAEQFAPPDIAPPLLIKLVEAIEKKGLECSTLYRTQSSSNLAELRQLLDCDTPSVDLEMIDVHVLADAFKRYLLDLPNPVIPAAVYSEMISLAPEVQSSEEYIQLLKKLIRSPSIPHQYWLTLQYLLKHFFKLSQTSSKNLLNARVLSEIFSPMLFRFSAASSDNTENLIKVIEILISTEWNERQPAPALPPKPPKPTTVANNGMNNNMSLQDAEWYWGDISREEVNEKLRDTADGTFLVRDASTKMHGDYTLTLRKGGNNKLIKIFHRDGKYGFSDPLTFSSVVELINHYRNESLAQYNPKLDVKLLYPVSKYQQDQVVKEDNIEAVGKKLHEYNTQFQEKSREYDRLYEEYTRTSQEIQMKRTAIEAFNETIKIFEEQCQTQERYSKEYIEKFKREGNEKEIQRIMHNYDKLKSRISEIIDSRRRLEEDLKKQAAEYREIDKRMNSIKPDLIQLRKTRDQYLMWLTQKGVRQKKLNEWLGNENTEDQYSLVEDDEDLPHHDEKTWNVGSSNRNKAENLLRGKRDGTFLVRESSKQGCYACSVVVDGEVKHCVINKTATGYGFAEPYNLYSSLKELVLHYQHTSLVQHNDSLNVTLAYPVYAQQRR
Chain of PI3-kinase p110-delta/p85-alpha (O00329 whole entry): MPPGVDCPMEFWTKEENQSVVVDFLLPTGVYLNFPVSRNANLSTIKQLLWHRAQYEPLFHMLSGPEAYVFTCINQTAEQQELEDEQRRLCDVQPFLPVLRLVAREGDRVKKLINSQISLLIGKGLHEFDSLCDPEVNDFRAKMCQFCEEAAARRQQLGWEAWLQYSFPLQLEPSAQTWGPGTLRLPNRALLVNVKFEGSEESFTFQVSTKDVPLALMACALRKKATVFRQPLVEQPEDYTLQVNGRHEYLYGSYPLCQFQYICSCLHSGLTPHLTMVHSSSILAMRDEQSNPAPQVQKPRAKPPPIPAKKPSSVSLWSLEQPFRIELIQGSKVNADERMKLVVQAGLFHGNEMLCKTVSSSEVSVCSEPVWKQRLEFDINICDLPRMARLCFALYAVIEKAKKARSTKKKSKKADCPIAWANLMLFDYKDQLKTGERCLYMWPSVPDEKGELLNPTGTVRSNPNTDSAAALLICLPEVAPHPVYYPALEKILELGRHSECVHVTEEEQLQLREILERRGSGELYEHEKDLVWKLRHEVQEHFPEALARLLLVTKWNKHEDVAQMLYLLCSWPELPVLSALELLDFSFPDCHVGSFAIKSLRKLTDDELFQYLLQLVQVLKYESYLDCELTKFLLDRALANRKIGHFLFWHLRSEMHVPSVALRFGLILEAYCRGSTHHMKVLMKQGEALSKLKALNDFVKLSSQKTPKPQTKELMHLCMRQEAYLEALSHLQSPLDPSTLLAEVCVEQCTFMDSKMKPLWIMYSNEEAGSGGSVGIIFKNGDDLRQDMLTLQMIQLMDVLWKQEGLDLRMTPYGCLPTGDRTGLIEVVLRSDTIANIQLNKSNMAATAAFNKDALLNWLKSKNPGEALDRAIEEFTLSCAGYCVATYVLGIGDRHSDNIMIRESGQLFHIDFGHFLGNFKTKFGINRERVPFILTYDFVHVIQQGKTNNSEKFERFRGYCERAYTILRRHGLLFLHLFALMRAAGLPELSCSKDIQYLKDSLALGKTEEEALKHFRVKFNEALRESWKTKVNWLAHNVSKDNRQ
Chain of PI3-kinase p110-alpha/p85-alpha (P27986 whole entry, canonical isoform): as the sequence (P27986 whole entry) above
Chain of PI3-kinase p110-alpha/p85-alpha (P42336 whole entry, canonical isoform): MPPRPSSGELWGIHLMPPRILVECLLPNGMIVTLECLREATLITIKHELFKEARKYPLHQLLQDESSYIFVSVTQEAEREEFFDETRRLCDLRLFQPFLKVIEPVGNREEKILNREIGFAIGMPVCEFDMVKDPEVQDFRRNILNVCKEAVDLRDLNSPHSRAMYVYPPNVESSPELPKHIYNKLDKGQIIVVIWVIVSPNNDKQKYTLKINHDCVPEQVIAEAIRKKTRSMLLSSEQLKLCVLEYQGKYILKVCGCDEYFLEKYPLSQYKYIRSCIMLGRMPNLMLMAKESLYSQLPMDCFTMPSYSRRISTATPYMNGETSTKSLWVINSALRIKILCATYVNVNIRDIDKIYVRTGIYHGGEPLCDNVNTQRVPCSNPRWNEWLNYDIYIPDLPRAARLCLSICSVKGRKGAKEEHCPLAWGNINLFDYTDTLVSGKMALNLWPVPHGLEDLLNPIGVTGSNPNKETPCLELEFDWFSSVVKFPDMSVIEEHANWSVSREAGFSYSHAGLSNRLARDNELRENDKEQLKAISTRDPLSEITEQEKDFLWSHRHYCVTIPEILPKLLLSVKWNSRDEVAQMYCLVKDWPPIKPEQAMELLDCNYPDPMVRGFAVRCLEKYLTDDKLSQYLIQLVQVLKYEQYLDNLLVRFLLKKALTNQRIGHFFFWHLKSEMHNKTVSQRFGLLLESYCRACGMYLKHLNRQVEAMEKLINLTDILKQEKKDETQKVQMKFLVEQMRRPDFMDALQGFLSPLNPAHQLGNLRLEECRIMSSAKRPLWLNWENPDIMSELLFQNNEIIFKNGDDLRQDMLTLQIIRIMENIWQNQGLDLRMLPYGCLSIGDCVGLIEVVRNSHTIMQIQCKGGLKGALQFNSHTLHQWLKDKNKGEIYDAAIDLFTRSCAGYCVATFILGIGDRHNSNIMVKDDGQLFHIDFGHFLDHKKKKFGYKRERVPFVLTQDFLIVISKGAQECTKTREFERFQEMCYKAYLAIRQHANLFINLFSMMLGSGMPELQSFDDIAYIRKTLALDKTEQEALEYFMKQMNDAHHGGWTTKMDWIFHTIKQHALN
Chain of Phosphatidylinositol 4,5-bisphosphate 3-kinase catalytic subunit gamma isoform (P48736 whole entry, canonical isoform): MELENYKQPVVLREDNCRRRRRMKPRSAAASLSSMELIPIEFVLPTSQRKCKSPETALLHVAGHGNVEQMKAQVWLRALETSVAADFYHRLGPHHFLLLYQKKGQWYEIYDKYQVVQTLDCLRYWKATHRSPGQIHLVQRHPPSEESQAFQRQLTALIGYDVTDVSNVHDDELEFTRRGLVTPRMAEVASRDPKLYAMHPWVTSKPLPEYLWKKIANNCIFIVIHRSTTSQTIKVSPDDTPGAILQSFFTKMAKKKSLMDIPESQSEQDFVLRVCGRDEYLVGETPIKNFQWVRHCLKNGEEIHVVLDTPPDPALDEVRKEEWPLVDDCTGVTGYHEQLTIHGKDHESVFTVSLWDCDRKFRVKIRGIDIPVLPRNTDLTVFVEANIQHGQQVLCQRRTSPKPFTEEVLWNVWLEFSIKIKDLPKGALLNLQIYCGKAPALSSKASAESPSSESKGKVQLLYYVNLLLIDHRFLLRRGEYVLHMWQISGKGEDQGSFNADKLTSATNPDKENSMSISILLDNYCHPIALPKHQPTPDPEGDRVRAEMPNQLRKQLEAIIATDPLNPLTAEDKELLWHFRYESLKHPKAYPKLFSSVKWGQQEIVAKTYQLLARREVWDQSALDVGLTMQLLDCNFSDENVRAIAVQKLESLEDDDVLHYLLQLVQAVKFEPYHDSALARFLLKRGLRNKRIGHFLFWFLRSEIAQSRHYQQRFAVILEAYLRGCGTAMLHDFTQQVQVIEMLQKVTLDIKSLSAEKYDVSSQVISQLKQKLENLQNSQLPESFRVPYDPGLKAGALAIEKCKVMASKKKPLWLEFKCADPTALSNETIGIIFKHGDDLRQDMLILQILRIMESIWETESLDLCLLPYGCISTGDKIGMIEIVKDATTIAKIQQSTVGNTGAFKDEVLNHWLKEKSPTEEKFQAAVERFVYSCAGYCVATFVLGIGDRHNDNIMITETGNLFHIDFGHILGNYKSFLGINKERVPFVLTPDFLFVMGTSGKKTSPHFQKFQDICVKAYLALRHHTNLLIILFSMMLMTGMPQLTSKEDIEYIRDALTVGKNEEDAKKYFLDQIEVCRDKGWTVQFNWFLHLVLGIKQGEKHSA

SMILES	IC50 [1] [nM]	GI50 [2] [nM]	also measured
CCC(Nc1ncnc2[nH]cnc12)C1=Nc2ccccc2S(=O)(=O)N1c1ccc(OC(F)(F)F)cc1 (stereo not drawn)	> 3000	–	–
CCC(Nc1ncnc2[nH]cnc12)C1=Nc2ccccc2S(=O)(=O)N1c1cccc(C(F)(F)F)c1 (stereo not drawn)	> 3000	–	–
CC[C@H](Nc1ncnc2[nH]cnc12)c1nc2cccc(F)c2c(=O)n1-c1ccccc1 [IDELALISIB]	–	124	half-life [9]: 31.1 min; AUC(0-t) [10]: 1400 ng·h/mL; Vd [11]: 0.884 L/kg; Cmax [12]: 2320 ng/mL; AUC(0-t) [13]: 3190 ng·h/mL; bioavailability [14]: 45.8%; half-life [15]: 61.8 min
CC(Nc1ncnc2[nH]cnc12)C1=Nc2ccccc2S(=O)(=O)N1c1cccnc1 (stereo not drawn)	921	–	–
CCC(C1=Nc2ccccc2S(=O)(=O)N1c1ccc(OC(F)(F)F)cc1)n1cnc2c(N)ncnc21 (stereo not drawn)	> 3000	–	–
CCC(C1=Nc2ccccc2S(=O)(=O)N1c1ccc(F)cc1)n1cnc2c(N)ncnc21 (stereo not drawn)	> 3000	–	–
CC(Nc1ncnc2[nH]cnc12)C1=Nc2ccccc2S(=O)(=O)N1c1cccc(C(F)(F)F)c1 (stereo not drawn)	> 3000	–	–
CC(Nc1nc(Cl)nc2[nH]cnc12)C1=Nc2ccccc2S(=O)(=O)N1c1ccccc1 (stereo not drawn)	1200	–	–
CCC(Nc1ncnc2[nH]cnc12)C1=Nc2cccc(F)c2S(=O)(=O)N1c1ccccc1 (stereo not drawn)	> 3000	–	–
CC(=O)O[C@H]1C(=O)[C@@]2(C)[C@H]([C@H](OC(=O)c3ccccc3)[C@]3(O)C[C@H](OC(=O)[C@H](O)[C@@H](NC(=O)c4ccccc4)c4ccccc4)C(C)=C1C3(C)C)[C@]1(OC(C)=O)CO[C@@H]1C[C@@H]2O [PACLITAXEL]	–	1.9	–
CC(C1=Nc2ccccc2S(=O)(=O)N1c1ccc(F)cc1)n1cnc2c(N)ncnc21 (stereo not drawn)	628	–	–
CCC(Nc1ncnc2[nH]cnc12)C1=Nc2ccccc2S(=O)(=O)N1c1ccc(OC)c(OC)c1 (stereo not drawn)	> 3000	–	–
CC(Nc1ncnc2[nH]cnc12)C1=Nc2ccccc2S(=O)(=O)N1c1ccc(F)cc1 (stereo not drawn)	2000	–	–

The next lines start with results.

IC50 [1] [nM]	GI50 [2] [nM]	SMILES	also measured
15	3500	CC(Nc1ncnc(N)c1C#N)C1=Nc2ccccc2S(=O)(=O)N1c1ccccc1 (stereo not drawn)	–
9.8	770	CC(Nc1ncnc2[nH]cnc12)C1=Nc2cccc(Cl)c2S(=O)(=O)N1c1ccccc1 (stereo not drawn)	–
< 0.32	15.9	C[C@H](Nc1ncnc(N)c1C#N)C1=Nc2cccc(Cl)c2S(=O)(=O)N1c1ccccc1	Ratio IC50 [3]: > 3110; IC50 [4]: 55 nM; IC50 [5]: 996 nM; IC50 [6]: 100 nM; Ratio IC50 [7]: > 172; Ratio IC50 [8]: > 313
12	1680	CCC(Nc1ncnc(N)c1C#N)C1=Nc2cccc(Cl)c2S(=O)(=O)N1c1ccccc1 (stereo not drawn)	–
141	10500	CCC(Nc1ncnc(N)c1C#N)C1=Nc2cccc(F)c2S(=O)(=O)N1c1ccccc1 (stereo not drawn)	–
62	190	C[C@@H](Nc1ncnc2[nH]cnc12)C1=Nc2cccc(Cl)c2S(=O)(=O)N1c1ccccc1	Ratio IC50 [3]: > 81; IC50 [4]: 3990 nM; IC50 [5]: > 5000 nM; IC50 [6]: 1910 nM; Ratio IC50 [7]: 64; Ratio IC50 [8]: 31
344	–	CC(Nc1ncnc2[nH]cnc12)C1=Nc2ccccc2S(=O)(=O)N1c1ccccc1 (stereo not drawn)	–
68	23100	CC(C1=Nc2ccccc2S(=O)(=O)N1c1ccccc1)n1cnc2c(N)ncnc21 (stereo not drawn)	–
3.2	187	CC(Nc1ncnc(N)c1C#N)C1=Nc2cccc(Cl)c2S(=O)(=O)N1c1ccccc1 (stereo not drawn)	–
7	70.3	C[C@@H](Nc1ncnc(N)c1C#N)C1=Nc2cccc(Cl)c2S(=O)(=O)N1c1ccccc1	Ratio IC50 [3]: > 714; IC50 [4]: 169 nM; IC50 [5]: > 5000 nM; IC50 [6]: 112 nM; Ratio IC50 [7]: 24; Ratio IC50 [8]: 16
623	–	CC(C1=Nc2ccccc2S(=O)(=O)N1c1cccnc1)n1cnc2c(N)ncnc21 (stereo not drawn)	–
92	4690	CC(Nc1nc(F)nc2[nH]cnc12)C1=Nc2ccccc2S(=O)(=O)N1c1ccccc1 (stereo not drawn)	–
383	–	CCC(Nc1nc(F)nc2[nH]cnc12)C1=Nc2cccc(F)c2S(=O)(=O)N1c1ccccc1 (stereo not drawn)	–
81	2190	CCC(Nc1ncnc2[nH]cnc12)C1=Nc2cccc(Cl)c2S(=O)(=O)N1c1ccccc1 (stereo not drawn)	–
4.6	33.2	C[C@H](Nc1ncnc2[nH]cnc12)C1=Nc2cccc(Cl)c2S(=O)(=O)N1c1ccccc1	Ratio IC50 [3]: 791; IC50 [4]: 766 nM; IC50 [5]: 3640 nM; IC50 [6]: 156 nM; Ratio IC50 [7]: 167; Ratio IC50 [8]: 34; half-life [9]: 31.1 min; AUC(0-t) [10]: 1400 ng·h/mL; Vd [11]: 0.853 L/kg; clearance [16]: 25.8 mL/min/kg; Cmax [12]: 643 ng/mL; AUC(0-t) [13]: 2010 ng·h/mL; bioavailability [14]: 29.2%; half-life [15]: 72 min
54	7200	CC(C1=Nc2cccc(F)c2S(=O)(=O)N1c1ccccc1)n1cnc2c(N)ncnc21 (stereo not drawn)	–
35	1220	CC(Nc1ncnc(N)c1C#N)C1=Nc2cccc(F)c2S(=O)(=O)N1c1ccccc1 (stereo not drawn)	–
